Assay results published in ChEMBL document CHEMBL1143542, “Structure-activity relationships of bivalent aminoglycosides and evaluation of their microbiological activities” (2005).

How the values were obtained:
Assay type in all cases: functional, organism-based
Pseudomonas aeruginosa [1] = assay: Susceptibility testing against Pseudomonas aeruginosa PAE_NUH03; R=Resistant
Outline: (§1)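 Disk diffusion susceptibility profiling of P. aeruginosa reference and clinical isolates against empirically used antipseudomonal antibiotics. Each isolate was categorised as susceptible, intermediate or resistant.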

Pseudomonas aeruginosa [2] = assay: Susceptibility testing against Pseudomonas aeruginosa PAE_NUH07; R=Resistant; outline: as §1
Pseudomonas aeruginosa [3] = assay: Susceptibility testing against Pseudomonas aeruginosa PAE_NUH06; R=Resistant; outline: as §1
Pseudomonas aeruginosa [4] = assay: Susceptibility testing against Pseudomonas aeruginosa PAE_NUH19; R=Resistant; outline: as §1
Pseudomonas aeruginosa [5] = assay: Susceptibility testing against Pseudomonas aeruginosa ATCC 27853; S=Susceptible
Outline: (§2)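 Disk diffusion susceptibility profiling against a panel of empirically used antipseudomonal antibiotics. Each strain was categorised as susceptible (S) or intermediate (I).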

Pseudomonas aeruginosa [6] = assay: Susceptibility testing against Pseudomonas aeruginosa PAE_NUH18; R=Resistant; outline: as §1
Pseudomonas aeruginosa [7] = assay: Susceptibility testing against Pseudomonas aeruginosa PAE_NUH22; R=Resistant; outline: as §1
Pseudomonas aeruginosa [8] = assay: Susceptibility testing against Pseudomonas aeruginosa PAE_NUH24; R=Resistant; outline: as §1
Pseudomonas aeruginosa [9] = assay: Susceptibility testing against Pseudomonas aeruginosa PAE_NUH01; R=Resistant; outline: as §1
Pseudomonas aeruginosa [10] = assay: Susceptibility testing against Pseudomonas aeruginosa PAE_NUH05; R=Resistant; outline: as §1
Pseudomonas aeruginosa [11] = assay: Susceptibility testing against Pseudomonas aeruginosa PAE_NUH04; R=Resistant; outline: as §1
Pseudomonas aeruginosa [12] = assay: Susceptibility testing against Pseudomonas aeruginosa PAE_NUH23; R=Resistant; outline: as §1
Pseudomonas aeruginosa [13] = assay: Susceptibility testing against Pseudomonas aeruginosa PAE_NUH21; R=Resistant; outline: as §1
Pseudomonas aeruginosa [14] = assay: Susceptibility testing against Pseudomonas aeruginosa PAE_NUH02; R=Resistant; outline: as §1
Pseudomonas aeruginosa [15] = assay: Susceptibility testing against Pseudomonas aeruginosa PAE_NUH17; S=Susceptible; outline: as §2
Pseudomonas aeruginosa [16] = assay: Susceptibility testing against Pseudomonas aeruginosa PAE_NUH20; R=Resistant; outline: as §1
Pseudomonas aeruginosa [17] = assay: Susceptibility testing against Pseudomonas aeruginosa PAE_NUH25; R=Resistant; outline: as §1
Pseudomonas aeruginosa [18] = assay: Susceptibility testing against Pseudomonas aeruginosa PAE_NUH20; S=Susceptible; outline: as §2
Pseudomonas aeruginosa [19] = assay: Susceptibility testing against Pseudomonas aeruginosa PAE_NUH23; I=Intermediate; outline: as §1
Pseudomonas aeruginosa [20] = assay: Susceptibility testing against Pseudomonas aeruginosa PAE_NUH18; I=Intermediate; outline: as §1
Pseudomonas aeruginosa [21] = assay: Susceptibility testing against Pseudomonas aeruginosa PAE_NUH21; S=Susceptible; outline: as §2
Pseudomonas aeruginosa [22] = assay: Susceptibility testing against Pseudomonas aeruginosa PAE_NUH19; S=Susceptible; outline: as §2
Pseudomonas aeruginosa [23] = assay: Susceptibility testing against Pseudomonas aeruginosa PAE_NUH25; S=Susceptible; outline: as §2
Pseudomonas aeruginosa [24] = assay: Susceptibility testing against Pseudomonas aeruginosa PAE_NUH22; S=Susceptible; outline: as §2
Pseudomonas aeruginosa [25] = assay: Susceptibility testing against Pseudomonas aeruginosa PAE_NUH24; I=Intermediate; outline: as §1

Compound | Activity (Pseudomonas aeruginosa [1]) | Activity (Pseudomonas aeruginosa [2]) | Activity (Pseudomonas aeruginosa [3]) | Activity (Pseudomonas aeruginosa [5]) | Activity (Pseudomonas aeruginosa [9]) | Activity (Pseudomonas aeruginosa [10]) | Activity (Pseudomonas aeruginosa [11]) | Activity (Pseudomonas aeruginosa [14]) | Activity (Pseudomonas aeruginosa [15]) | also measured
C[C@H]1[C@H](NC(=O)/C(=N\OC(C)(C)C(=O)O)c2csc(N)n2)C(=O)N1S(=O)(=O)O | Resistant | Resistant | Resistant | Susceptible | Resistant | Resistant | Resistant | Resistant | Susceptible | Activity (Pseudomonas aeruginosa [4]): Resistant; Activity (Pseudomonas aeruginosa [6]): Resistant; Activity (Pseudomonas aeruginosa [7]): Resistant; Activity (Pseudomonas aeruginosa [8]): Resistant; Activity (Pseudomonas aeruginosa [12]): Resistant; Activity (Pseudomonas aeruginosa [13]): Resistant; Activity (Pseudomonas aeruginosa [16]): Resistant; Activity (Pseudomonas aeruginosa [17]): Resistant
GENTAMICIN | Resistant | Resistant | Resistant | Susceptible | Resistant | Resistant | Resistant | Resistant | Susceptible | Activity (Pseudomonas aeruginosa [18]): Susceptible; Activity (Pseudomonas aeruginosa [19]): I; Activity (Pseudomonas aeruginosa [20]): I; Activity (Pseudomonas aeruginosa [21]): Susceptible; Activity (Pseudomonas aeruginosa [22]): Susceptible; Activity (Pseudomonas aeruginosa [23]): Susceptible; Activity (Pseudomonas aeruginosa [24]): Susceptible; Activity (Pseudomonas aeruginosa [25]): I
